Each block holds one compound with its values, some of them ahead of it.
How the values were obtained:
Homo sapiens [1] = organism: Homo sapiens; test: Selectivity ratio of IC50 for PDE4B2 (unknown origin) to IC50 for PDE4D3 (unknown origin)
Phosphodiesterase 4 = Phosphodiesterase 4 (Homo sapiens, UniProt P27815+Q08499+Q07343+Q08493); test: Inhibition of core catalytic domains of human PDE4 using AM-Cyclic-3',5'-AMP after 60 mins by fluorescence polarization assay; format: protein assay
[2] = target: 3',5'-cyclic-AMP phosphodiesterase 4D (Homo sapiens, UniProt Q08499); test: Inhibition of human full-length PDE4D7 using AM-Cyclic-3',5'-AMP after 60 mins by fluorescence polarization assay
[3] = target: cGMP-specific 3',5'-cyclic phosphodiesterase (Homo sapiens) (UniProt O76074); test: Inhibition of human PDE5A using AM-Cyclic-3',5'-AMP at 10 uM after 60 mins by fluorescence polarization assay
Outline: (§1)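 Recombinant human PDE isoforms in 40 mM MOPS pH 7.5, 0.5 mM EDTA, 15 mM MgCl2, 0.15 mg/mL BSA, 1 mM DTT, 0.05% Proclin 200. […] Final DMSO 1%; 60 min at 25 °C. Binding agent was added, then 1 h more. Fluorescence polarization read at ex 360/em 480 nm. IC50 or single-concentration % inhibition; mean of two experiments.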

[4] = target: Dual 3',5'-cyclic-AMP and -GMP phosphodiesterase 11A (Homo sapiens) (UniProt Q9HCR9); conditions: 10 uM
[5] = target: cGMP-inhibited 3',5'-cyclic phosphodiesterase 3B (Homo sapiens) (UniProt Q13370); conditions: 10 uM
[6] = target: High affinity cGMP-specific 3',5'-cyclic phosphodiesterase 9A (Homo sapiens) (UniProt O76083); test: Inhibition of human PDE9A2 using AM-Cyclic-3',5'-AMP at 10 uM after 60 mins by fluorescence polarization assay; outline: as §1
[7] = target: 3',5'-cyclic-AMP phosphodiesterase 4B (Homo sapiens, UniProt Q07343); test: Inhibition of human full-length PDE4B1 using AM-Cyclic-3',5'-AMP after 60 mins by fluorescence polarization assay
[8] = target: cGMP-dependent 3',5'-cyclic phosphodiesterase (Homo sapiens) (UniProt O00408); conditions: 10 uM
[9] = target: High affinity cAMP-specific and IBMX-insensitive 3',5'-cyclic phosphodiesterase 8A (Homo sapiens) (UniProt O60658); test: Inhibition of human PDE8A1 using AM-Cyclic-3',5'-AMP at 10 uM after 60 mins by fluorescence polarization assay; outline: as §1
[10] = target: cAMP and cAMP-inhibited cGMP 3',5'-cyclic phosphodiesterase 10A (Homo sapiens) (UniProt Q9Y233); test: Inhibition of human PDE10A2 using AM-Cyclic-3',5'-AMP at 10 uM after 60 mins by fluorescence polarization assay; outline: as §1
[11] = target: Dual specificity calcium/calmodulin-dependent 3',5'-cyclic nucleotide phosphodiesterase 1A (Homo sapiens) (UniProt P54750); test: Inhibition of human PDE1A using AM-Cyclic-3',5'-AMP at 10 uM after 60 mins by fluorescence polarization assay; outline: as §1
[12] = target: High affinity 3',5'-cyclic-AMP phosphodiesterase 7A (Homo sapiens) (UniProt Q13946); conditions: 10 uM
Homo sapiens [13] = organism: Homo sapiens; test: Selectivity ratio of IC50 for PDE4B1 (unknown origin) to IC50 for PDE4D7 (unknown origin)
Homo sapiens [14] = organism: Homo sapiens; test: Selectivity ratio of IC50 for human full-length PDE4B1 to IC50 for human full-length PDE4D7
Homo sapiens [15] = organism: Homo sapiens; test: Selectivity ratio of IC50 for PDE4B (unknown origin) to IC50 for PDE4D (unknown origin)
Homo sapiens [16] = organism: Homo sapiens; test: Selectivity ratio of IC50 for PDE4B2 (unknown origin) to IC50 for PDE4D4 (unknown origin)

Chain of 3',5'-cyclic-AMP phosphodiesterase 4D (Q08499 whole entry): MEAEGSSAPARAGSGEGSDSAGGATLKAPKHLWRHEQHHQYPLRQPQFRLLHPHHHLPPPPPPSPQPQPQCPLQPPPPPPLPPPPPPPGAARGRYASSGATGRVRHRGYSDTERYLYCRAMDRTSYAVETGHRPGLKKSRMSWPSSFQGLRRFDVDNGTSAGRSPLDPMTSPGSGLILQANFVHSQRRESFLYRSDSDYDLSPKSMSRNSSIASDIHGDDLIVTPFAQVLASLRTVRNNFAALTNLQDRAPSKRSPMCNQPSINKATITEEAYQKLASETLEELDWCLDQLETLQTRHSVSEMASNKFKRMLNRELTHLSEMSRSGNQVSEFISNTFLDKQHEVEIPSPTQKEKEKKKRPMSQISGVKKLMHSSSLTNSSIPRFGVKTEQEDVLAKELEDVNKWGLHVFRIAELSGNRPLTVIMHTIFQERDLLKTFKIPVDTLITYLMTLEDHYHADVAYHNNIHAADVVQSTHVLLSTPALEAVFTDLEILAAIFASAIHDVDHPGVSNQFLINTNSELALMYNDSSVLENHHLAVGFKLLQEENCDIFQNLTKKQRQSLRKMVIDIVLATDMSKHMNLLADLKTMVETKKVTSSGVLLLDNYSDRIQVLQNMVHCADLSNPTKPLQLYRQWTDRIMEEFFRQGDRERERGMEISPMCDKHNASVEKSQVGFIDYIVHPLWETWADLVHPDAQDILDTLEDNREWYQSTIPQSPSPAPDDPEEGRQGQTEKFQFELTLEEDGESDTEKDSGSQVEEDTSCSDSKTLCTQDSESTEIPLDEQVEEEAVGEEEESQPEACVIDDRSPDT
Chain of 3',5'-cyclic-AMP phosphodiesterase 4B (Q07343 whole entry): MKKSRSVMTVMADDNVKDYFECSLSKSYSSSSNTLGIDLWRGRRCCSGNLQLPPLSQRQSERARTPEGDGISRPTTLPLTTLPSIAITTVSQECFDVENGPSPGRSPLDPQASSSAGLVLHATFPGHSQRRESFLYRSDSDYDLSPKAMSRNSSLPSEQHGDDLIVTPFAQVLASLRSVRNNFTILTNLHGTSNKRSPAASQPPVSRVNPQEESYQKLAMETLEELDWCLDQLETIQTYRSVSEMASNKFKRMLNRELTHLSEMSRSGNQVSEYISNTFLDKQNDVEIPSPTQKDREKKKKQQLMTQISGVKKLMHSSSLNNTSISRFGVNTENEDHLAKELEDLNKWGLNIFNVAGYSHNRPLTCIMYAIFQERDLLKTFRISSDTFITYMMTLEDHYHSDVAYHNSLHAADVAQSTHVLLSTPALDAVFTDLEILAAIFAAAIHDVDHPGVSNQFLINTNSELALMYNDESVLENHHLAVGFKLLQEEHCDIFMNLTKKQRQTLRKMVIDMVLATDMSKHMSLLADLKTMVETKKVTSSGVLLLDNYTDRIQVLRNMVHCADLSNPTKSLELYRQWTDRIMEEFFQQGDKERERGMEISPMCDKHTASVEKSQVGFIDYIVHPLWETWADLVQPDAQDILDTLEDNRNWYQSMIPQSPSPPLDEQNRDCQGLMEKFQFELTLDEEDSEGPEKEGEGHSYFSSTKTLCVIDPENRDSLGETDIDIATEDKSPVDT
Chain of High affinity cAMP-specific and IBMX-insensitive 3',5'-cyclic phosphodiesterase 8A (Homo sapiens) (O60658 whole entry): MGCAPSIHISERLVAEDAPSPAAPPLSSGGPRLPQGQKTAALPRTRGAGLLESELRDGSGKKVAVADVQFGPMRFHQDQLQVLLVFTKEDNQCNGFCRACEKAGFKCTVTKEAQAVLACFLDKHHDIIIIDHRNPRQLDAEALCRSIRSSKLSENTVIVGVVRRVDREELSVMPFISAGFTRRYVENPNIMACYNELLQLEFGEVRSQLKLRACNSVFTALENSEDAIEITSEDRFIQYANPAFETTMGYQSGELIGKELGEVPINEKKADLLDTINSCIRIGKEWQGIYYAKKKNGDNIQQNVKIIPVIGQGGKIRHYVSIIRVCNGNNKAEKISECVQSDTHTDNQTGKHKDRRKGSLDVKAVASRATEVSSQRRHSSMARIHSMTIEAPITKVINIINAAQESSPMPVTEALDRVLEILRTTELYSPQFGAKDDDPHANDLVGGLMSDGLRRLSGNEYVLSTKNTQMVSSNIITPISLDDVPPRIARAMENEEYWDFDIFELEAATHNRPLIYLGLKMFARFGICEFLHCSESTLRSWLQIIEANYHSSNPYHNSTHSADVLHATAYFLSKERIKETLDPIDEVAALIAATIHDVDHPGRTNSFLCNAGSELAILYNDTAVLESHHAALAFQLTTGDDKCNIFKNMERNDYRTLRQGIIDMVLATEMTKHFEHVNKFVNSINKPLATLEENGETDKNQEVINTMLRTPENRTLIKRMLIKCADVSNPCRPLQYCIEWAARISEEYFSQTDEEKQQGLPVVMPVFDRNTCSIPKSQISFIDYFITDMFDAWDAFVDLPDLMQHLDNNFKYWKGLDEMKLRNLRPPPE
Chain of High affinity cGMP-specific 3',5'-cyclic phosphodiesterase 9A (Homo sapiens) (O76083 whole entry): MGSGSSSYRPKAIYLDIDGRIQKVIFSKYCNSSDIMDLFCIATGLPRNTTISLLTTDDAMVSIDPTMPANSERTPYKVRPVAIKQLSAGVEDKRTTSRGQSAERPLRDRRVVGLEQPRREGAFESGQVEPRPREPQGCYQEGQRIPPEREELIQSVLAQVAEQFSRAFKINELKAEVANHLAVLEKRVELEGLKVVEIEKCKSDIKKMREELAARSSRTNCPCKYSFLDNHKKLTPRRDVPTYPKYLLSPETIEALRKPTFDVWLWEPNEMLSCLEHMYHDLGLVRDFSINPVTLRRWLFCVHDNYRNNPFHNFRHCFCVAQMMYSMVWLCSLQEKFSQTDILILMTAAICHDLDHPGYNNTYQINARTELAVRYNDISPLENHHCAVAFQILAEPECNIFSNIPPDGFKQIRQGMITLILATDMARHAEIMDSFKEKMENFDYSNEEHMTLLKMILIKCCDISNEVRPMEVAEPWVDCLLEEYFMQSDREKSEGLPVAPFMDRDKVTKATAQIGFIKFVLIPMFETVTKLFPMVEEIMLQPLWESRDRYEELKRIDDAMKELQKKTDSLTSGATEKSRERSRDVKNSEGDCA
Chain of Dual specificity calcium/calmodulin-dependent 3',5'-cyclic nucleotide phosphodiesterase 1A (Homo sapiens) (P54750 whole entry): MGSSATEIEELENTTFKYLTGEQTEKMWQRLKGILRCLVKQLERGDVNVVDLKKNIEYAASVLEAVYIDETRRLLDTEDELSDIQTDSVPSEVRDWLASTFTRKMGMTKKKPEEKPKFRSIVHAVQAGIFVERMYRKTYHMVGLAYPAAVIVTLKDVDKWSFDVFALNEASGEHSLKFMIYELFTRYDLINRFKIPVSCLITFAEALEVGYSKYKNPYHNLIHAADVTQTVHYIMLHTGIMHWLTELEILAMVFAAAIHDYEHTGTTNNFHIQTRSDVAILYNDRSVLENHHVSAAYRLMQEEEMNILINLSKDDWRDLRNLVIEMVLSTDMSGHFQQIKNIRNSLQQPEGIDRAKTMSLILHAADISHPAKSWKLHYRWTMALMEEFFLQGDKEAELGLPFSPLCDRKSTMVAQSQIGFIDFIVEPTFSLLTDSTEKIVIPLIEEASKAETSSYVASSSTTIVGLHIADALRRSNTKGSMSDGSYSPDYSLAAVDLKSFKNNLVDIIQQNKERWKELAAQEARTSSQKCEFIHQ
Chain of cGMP-dependent 3',5'-cyclic phosphodiesterase (Homo sapiens) (O00408 whole entry): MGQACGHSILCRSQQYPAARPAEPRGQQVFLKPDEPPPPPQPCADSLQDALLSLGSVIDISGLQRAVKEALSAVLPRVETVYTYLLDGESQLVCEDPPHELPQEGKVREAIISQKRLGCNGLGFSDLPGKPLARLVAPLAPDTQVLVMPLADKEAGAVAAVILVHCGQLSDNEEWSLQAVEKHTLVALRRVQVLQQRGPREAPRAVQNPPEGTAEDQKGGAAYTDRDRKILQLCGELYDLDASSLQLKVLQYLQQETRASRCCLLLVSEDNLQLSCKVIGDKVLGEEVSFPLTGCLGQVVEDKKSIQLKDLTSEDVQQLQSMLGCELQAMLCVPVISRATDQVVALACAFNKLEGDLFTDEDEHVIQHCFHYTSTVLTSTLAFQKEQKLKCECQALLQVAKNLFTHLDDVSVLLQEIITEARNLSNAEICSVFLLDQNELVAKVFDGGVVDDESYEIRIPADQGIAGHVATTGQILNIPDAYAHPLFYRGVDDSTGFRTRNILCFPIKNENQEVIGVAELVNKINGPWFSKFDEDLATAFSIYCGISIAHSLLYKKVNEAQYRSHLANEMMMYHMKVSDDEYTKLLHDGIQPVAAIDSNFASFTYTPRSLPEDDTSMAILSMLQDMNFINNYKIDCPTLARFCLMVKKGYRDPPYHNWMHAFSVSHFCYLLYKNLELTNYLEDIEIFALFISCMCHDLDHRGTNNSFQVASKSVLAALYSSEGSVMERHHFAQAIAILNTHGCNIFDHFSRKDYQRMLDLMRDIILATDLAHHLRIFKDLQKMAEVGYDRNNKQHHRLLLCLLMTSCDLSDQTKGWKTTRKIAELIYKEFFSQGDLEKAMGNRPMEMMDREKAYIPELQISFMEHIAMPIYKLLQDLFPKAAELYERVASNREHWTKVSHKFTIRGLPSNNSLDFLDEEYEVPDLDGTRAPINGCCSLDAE
Chain of High affinity 3',5'-cyclic-AMP phosphodiesterase 7A (Homo sapiens) (Q13946 whole entry): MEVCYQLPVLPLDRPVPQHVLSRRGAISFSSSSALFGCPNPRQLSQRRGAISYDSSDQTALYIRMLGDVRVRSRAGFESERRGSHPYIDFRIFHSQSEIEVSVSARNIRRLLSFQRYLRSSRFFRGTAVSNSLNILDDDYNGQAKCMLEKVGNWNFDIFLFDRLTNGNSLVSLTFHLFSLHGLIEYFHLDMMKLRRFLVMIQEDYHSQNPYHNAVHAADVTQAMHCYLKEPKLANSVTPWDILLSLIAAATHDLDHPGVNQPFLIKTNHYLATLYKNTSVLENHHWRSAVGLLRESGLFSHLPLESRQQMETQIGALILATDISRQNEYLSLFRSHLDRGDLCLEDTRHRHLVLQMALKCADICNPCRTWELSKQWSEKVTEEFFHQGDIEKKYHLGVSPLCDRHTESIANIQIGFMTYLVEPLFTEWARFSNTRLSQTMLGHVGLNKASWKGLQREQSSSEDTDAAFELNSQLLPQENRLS

SMILES: COc1ccc(/C=N/OCC(O)CNN2CC(C)OC(C)C2)cc1OC1CCCC1 (stereo not drawn)
Ratio IC50 (Homo sapiens [1]): 85

SMILES: O=C(NCc1ccccc1)c1ccc(OC(F)F)c(OCC2CC2)c1
IC50 (Phosphodiesterase 4): 2100 nM

SMILES: COc1ccc(CNC(=O)c2ccc(OC)c(OC3CCCC3)c2)cc1OC
IC50 (Phosphodiesterase 4): > 100000 nM

SMILES: COc1ccc(CNC(=O)c2ccc(OC(F)F)c(OC3CCCC3)c2)cc1
IC50 [2]: 94 nM
inhibition [3]: 16%
inhibition [4]: 2%
inhibition [5]: 2%
inhibition [6]: 6%
IC50 [7]: 976 nM
inhibition [8]: 2%
inhibition [9]: 10%
inhibition [10]: 1%
inhibition [11]: 11%
IC50 (Phosphodiesterase 4): 1100 nM
inhibition [12]: 3%

SMILES: COc1ccc(CNC(=O)c2ccc(OC(F)F)c(OCC3CC3)c2)cc1OC
IC50 (Phosphodiesterase 4): > 100000 nM

SMILES: COc1ccc(CNC(=O)c2ccc(OC(F)F)c(OCC3CC3)c2)cc1
IC50 [2]: 108 nM
IC50 [7]: 301 nM
Ratio IC50 (Homo sapiens [14]): 2.8
IC50 (Phosphodiesterase 4): 410 nM

SMILES: COc1ccc(CNC(=O)c2ccc(OC(F)F)c(OC3CCCC3)c2)cc1OC
IC50 (Phosphodiesterase 4): > 100000 nM

SMILES: COc1ccc(CNC(=O)c2ccc(OC)c(OC3CCCC3)c2)cc1
IC50 [2]: 284 nM
IC50 [7]: 1030 nM
Ratio IC50 (Homo sapiens [14]): 3.6
IC50 (Phosphodiesterase 4): 960 nM

SMILES: COc1ccc([C@H](C)NC(=O)c2cccnc2Oc2ccc(F)cc2)cc1
Ratio IC50 (Homo sapiens [15]): 142

SMILES: O=C(NCc1ccccc1)c1ccc(OC(F)F)c(OC2CCCC2)c1
IC50 (Phosphodiesterase 4): 2200 nM

The remaining lines, values ahead:

IC50 (Phosphodiesterase 4): 18300 nM
SMILES: COc1ccccc1OCCNC(=O)c1ccc(OC)c(OC2CCCC2)c1

IC50 (Phosphodiesterase 4): 12400 nM
SMILES: COc1ccccc1OCCNC(=O)c1ccc(OC(F)F)c(OC2CCCC2)c1

IC50 (Phosphodiesterase 4): 11100 nM
SMILES: COc1ccccc1OCCNC(=O)c1ccc(OC)c(OCC2CC2)c1

Ratio IC50 (Homo sapiens [13]): 54
SMILES: COc1ccc(Cc2ccc(NC(N)=O)cc2)cc1-c1cccc(Cl)c1

IC50 (Phosphodiesterase 4): 6900 nM
SMILES: COc1ccccc1OCCNC(=O)c1ccc(OC(F)F)c(OCC2CC2)c1

IC50 [2]: 342 nM
IC50 [7]: 1090 nM
Ratio IC50 (Homo sapiens [14]): 3.2
IC50 (Phosphodiesterase 4): 910 nM
SMILES: COc1ccc(CNC(=O)c2ccc(OC)c(OCC3CC3)c2)cc1

IC50 (Phosphodiesterase 4): > 100000 nM
SMILES: COc1ccc(CNC(=O)c2ccc(OC)c(OCC3CC3)c2)cc1OC

Ratio IC50 (Homo sapiens [16]): 13
SMILES: COc1ccccc1OCCNc1ccc(=O)n(Cc2ccc(OC)c(-c3cccc(Cl)c3)c2)n1

Reference: ChEMBL document CHEMBL3627623, “Catecholic amides as potential selective phosphodiesterase 4D inhibitors: Design, synthesis, pharmacological evaluation and structure-activity relationships” (Bioorg Med Chem, 2015)
